# From ChEMBL document CHEMBL4359883, “4(1H)-quinolone derivatives overcome acquired resistance to anti-microtubule agents by targeting the colchicine site of β-tubulin” (Eur J Med Chem, 2019)
# Calls of active or inactive are those of the source. The calls are words filed in the database; no cut-off is given here.
# Legend:
# NCI-H1975 = test: Antiproliferative activity against human NCI-H1975 cells assessed as reduction in cell viability after 72 hrs by MTS assay; format: functional, cell-based; conditions: NCI-H1975, 72 h
# Method in brief: (§1)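 Cells plated at 2000/well, cultured overnight, then exposed to a range of compound concentrations for 72 h. MTS reagent added for 1–4 h at 37 °C and absorbance read at 490 nm. Cultured in RPMI 1640 or DMEM with 10% heat-inactivated FBS under 5% CO2. Data are the mean of three determinations.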
# [1] = Selectivity index, ratio of IC50 for human KB/VCR cells to IC50 for human KB cells; format: functional
# [2] = Antiproliferative activity against human KBtax cells assessed as reduction in cell viability after 72 hrs by MTS assay; format: functional, cell-based; method in brief: as §1
# KB = test: Antiproliferative activity against human KB cells assessed as reduction in cell viability after 72 hrs by MTS assay; format: functional, cell-based; method in brief: as §1
# CCRF-CEM = test: Antiproliferative activity against human CCRF-CEM cells assessed as reduction in cell viability after 72 hrs by MTS assay; format: functional, cell-based; method in brief: as §1
# [3] = Antiproliferative activity against human CCRF-CEM/VBL cells assessed as reduction in cell viability after 72 hrs by MTS assay; format: functional, cell-based; method in brief: as §1
# [4] = Antiproliferative activity against human KB/VCR cells assessed as reduction in cell viability after 72 hrs by MTS assay; format: functional, cell-based; method in brief: as §1
# [5] = Selectivity index, ratio of IC50 for human KBtax cells to IC50 for human KB cells; format: functional
# [6] = Selectivity index, ratio of IC50 for human CCRF-CEM/VBL cells to IC50 for human CCRF-CEM cells; format: functional
# [7] = Toxicity in Balb/c mouse xenografted with human KBtax cells assessed as serum AST level at 15 mg/kg, ip administered 3 times per week and measured after 21 days (reference value: 94.2 +/- 12.5 IU/L); format: organism-based; conditions: in vivo, 504 h
# [8] = target: T1, Tubulin alpha (Homo sapiens) (UniProt P0DPH7+P68366+Q71U36+P68363+Q9BQE3+Q6PEY2+A6NHL2+Q9NY65); test: Induction of microtubule depolymerization in human NCI-H1975 cells assessed as increase in alpha tubulin soluble form by immunoblot analysis; format: cell-based
# Method in brief: (§2)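 Lysate spun at 16,000 rpm for 15 min at room temperature. Soluble (monomer) and particulate (polymer) fractions immunoblotted for α-tubulin.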
# [9] = target: T1, Tubulin alpha (Homo sapiens); test: Induction of microtubule depolymerization in human CL1-0 cells assessed as increase in alpha tubulin soluble form by immunoblot analysis; format: cell-based; method in brief: as §2
# Tubulin (Sus scrofa) = Tubulin (Sus scrofa) (UniProt P02554+P02550); test: Inhibition of porcine tubulin at 5 uM in presence of GTP measured every minute for 1 hr by microplate reader analysis; format: protein assay
# [10] = Toxicity in Balb/c mouse xenografted with human KBtax cells assessed as serum BUN level at 15 mg/kg, ip administered 3 times per week and measured after 21 days (reference value: 17.8 +/-1.1 mg/dl); format: organism-based; conditions: in vivo, 504 h
# [11] = Antitumour activity against human KBtax cells xenografted in Balb/c mouse assessed as reduction in tumour size at 15 mg/kg, ip administered 3 times per week and measured after 21 days (reference value: 1109 +/- 128.3 mm3); format: functional
# [12] = Toxicity in Balb/c mouse xenografted with human KBtax cells assessed as serum creatinine level at 15 mg/kg, ip administered 3 times per week and measured after 21 days (reference value: 0.22 +/- 0.02 mg/dl); format: organism-based; conditions: in vivo, 504 h
# Chain of Tubulin (Sus scrofa) (P02550 whole entry, looked up): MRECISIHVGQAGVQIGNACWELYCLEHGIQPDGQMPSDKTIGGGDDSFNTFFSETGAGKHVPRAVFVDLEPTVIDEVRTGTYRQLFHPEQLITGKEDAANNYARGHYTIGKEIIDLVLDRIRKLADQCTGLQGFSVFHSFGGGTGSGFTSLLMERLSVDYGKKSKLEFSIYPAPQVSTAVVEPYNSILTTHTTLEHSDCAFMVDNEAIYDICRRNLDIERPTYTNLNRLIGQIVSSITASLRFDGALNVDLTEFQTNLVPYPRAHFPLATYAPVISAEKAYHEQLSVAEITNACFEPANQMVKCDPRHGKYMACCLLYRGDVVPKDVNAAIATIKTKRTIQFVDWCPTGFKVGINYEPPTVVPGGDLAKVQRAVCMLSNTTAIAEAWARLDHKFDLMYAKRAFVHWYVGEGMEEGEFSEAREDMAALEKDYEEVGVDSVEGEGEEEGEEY
# Chain of Tubulin (Sus scrofa) (P02554 whole entry, looked up): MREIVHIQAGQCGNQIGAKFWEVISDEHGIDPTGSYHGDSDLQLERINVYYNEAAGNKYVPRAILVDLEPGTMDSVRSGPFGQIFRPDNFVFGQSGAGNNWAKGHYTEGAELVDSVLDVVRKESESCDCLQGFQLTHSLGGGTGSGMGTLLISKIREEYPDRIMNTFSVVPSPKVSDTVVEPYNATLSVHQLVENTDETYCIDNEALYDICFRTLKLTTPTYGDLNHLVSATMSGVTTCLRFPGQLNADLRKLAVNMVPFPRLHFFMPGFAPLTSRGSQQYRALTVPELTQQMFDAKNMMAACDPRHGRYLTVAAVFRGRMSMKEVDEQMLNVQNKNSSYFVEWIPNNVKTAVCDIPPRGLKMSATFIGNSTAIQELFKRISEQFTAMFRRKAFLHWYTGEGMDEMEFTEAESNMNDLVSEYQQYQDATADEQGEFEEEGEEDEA
structure (smiles),measurement,setting,value
CCNC(=O)c1ccc2[nH]c(-c3ccccc3)cc(=O)c2c1,IC50,NCI-H1975,3700 nM
C/C(=C\c1csc(C)n1)[C@@H]1C[C@@H]2O[C@]2(C)CCC[C@H](C)[C@H](O)[C@@H](C)C(=O)C(C)(C)[C@@H](O)CC(=O)N1 [IXABEPILONE],Ratio IC50,[1],24
same,IC50,[2],35 nM
same,IC50,KB,8 nM
same,IC50,CCRF-CEM,3 nM
same,IC50,[3],150 nM
same,IC50,[4],193 nM
same,Ratio IC50,[5],4.3
same,Ratio IC50,[6],50
CCOC(=O)c1ccc2[nH]c(-c3ccc(Br)cc3)cc(=O)c2c1,IC50,NCI-H1975,4500 nM
O=C(O)c1ccc2[nH]c(-c3ccccc3)cc(=O)c2c1,IC50,NCI-H1975,> 5000 nM
CC(=O)O[C@H]1C(=O)[C@@]2(C)[C@H]([C@H](OC(=O)c3ccccc3)[C@]3(O)C[C@H](OC(=O)[C@H](O)[C@@H](NC(=O)c4ccccc4)c4ccccc4)C(C)=C1C3(C)C)[C@]1(OC(C)=O)CO[C@@H]1C[C@@H]2O [PACLITAXEL],Activity,[7],102.8 IU/L
same,IC50,[2],101 nM
same,Activity,[8],inactive
same,Activity,[9],inactive
same,IC50,CCRF-CEM,4 nM
same,tubulin inhibition call (active/not active),Tubulin (Sus scrofa),inactive
same,Activity,[10],19 mg/dL
same,Activity,[11],868.7 mm3
same,Activity,[12],0.16 mg/dL
same,IC50,[3],857 nM
same,IC50,[4],708 nM
CCOC(=O)c1ccc2[nH]c(-c3ccc(O)cc3)cc(=O)c2c1,IC50,NCI-H1975,475 nM
CC(C)OC(=O)c1ccc2[nH]c(-c3ccccc3)cc(=O)c2c1,IC50,NCI-H1975,48 nM
CCOC(=O)c1ccc2[nH]c(-c3cccc(C(F)(F)F)c3)cc(=O)c2c1,IC50,NCI-H1975,780 nM
